Results on 6 compounds are retold here after publication PMC4972181 (Journal of medicinal chemistry, 2015).

Usually IC50 stands for the midpoint of a concentration-inhibition curve.

Where two headings read alike, the source gives them in different places. A value given as a limit tells only on which side of the number the result lay.

For series [1], the system named is INSR minigene exon 11 splicing in HeLa cells expressing CUG960. The class given is cell-based, human. Particulars: for INSR mis-splicing rescue (in words): HeLa cells, CUG960 + INSR minigene.
The subject of series [2] is INSR minigene exon 11 splicing in HeLa cells without CUG960. The series is described as follows: Control splicing experiment, INSR minigene in the absence of transfected CUG960. Conditions: 80 μM; untreated range ~70% to ~80 %. It is filed as cell-based, human.
For the next series, the system named is Atp2a1 exon 22 splicing. The series is described as follows: HSALR DM1 mouse model, Atp2a1 splicing in quadriceps muscle. The class given is in vivo. Particulars: HSALR mice, wild type 100 ± 0.2 %, HSALR 28 ± 2 %. The method, boiled down: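 Homozygous, gender-matched HSALR transgenic mice aged 10–14 wks received the test compound in 5% glucose solution by daily intraperitoneal injection for 7 d. Controls received 5% glucose injections. Mice were killed 1 d after the last dose and quadriceps was taken. RNA was reverse transcribed, PCR-amplified and run on agarose gels read by fluorimager. Inclusion was scored per individual mouse.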

Series [3] relates to TNNT2 minigene exon 5 splicing in HeLa cells expressing CUG960. As to the kind of experiment: HeLa cell DM1 splicing assay, TNNT2 minigene co-transfected with CUG960. It is filed as cell-based, human.
The test system of series [4] is CUG: MBNL nuclear foci in HeLa cells transfected with CUG960. As to the kind of experiment: Fluorescent microscopy of CUG RNA nuclear foci and MBNL1 localization. Conditions: for Effect on ribonuclear foci (in words): 50 μM pentamidine or 80 μM compound 13. The class given is cell-based, human.
The nature of series [5]: Toxicity observed in treated HSALR mice. It is filed as in vivo, mouse. Conditions: 10 and 20 mg/kg daily i.p. for 7 d.
Series [6] in a line: Flow cytometry cell viability assay with propidium iodide in the DM1 cell model. Conditions: human, HeLa cells, DM1 cell model (transfected).
The nature of another series: in vitro. Particulars: human.

With `N=C(N)c1ccc(OCCCOc2ccccc2)cc1` [Compound 2a], the “INSR mis-splicing rescue (in words)” value in series [1] is “dose-dependent rescue of mis-splicing through 60 μM”.

`N=C(N)c1ccc(OCCCCc2ccccc2)cc1` [Compound 2b]: the “INSR mis-splicing rescue (in words)” value in series [1] is “little rescue was observed by 20 μM”.

On to `N=C(N)c1cccc(OCCCCCCCOc2cccc(C(=N)N)c2)c1` [Compound 4], for which, in series [1], the “Toxicity observed in the cell splicing assay (in words)” value is listed as “very toxic over the range tested” and the “INSR mis-splicing rescue (in words)” value is reported as “almost complete dose-dependent mis-splicing rescue at 25 μM”.

Take `N=C(N)c1ccc(-c2ccc(-c3ccc(C(=N)N)cc3)o2)cc1` [Compound 13, furamidine]: the “INSR exon 11 inclusion in the absence of CUG960” value in series [2] stood at 81± 4%. Also, the “Atp2a1 exon 22 inclusion” value was 64 ± 4% in the series with Atp2a1 exon 22 splicing (10 mg/kg daily i.p. 7 days) and 83 ± 4% in the series with Atp2a1 exon 22 splicing (20 mg/kg daily i.p. 7 days). Besides, the “Concentration by which full TNNT2 mis-splicing reversal was achieved” value in series [3] was no more than 80 µM. Besides, in series [1] (HeLa DM1 cell model, qualitative), the “Toxicity observed in the cell splicing assay (in words)” value is reported as “non-toxic over the range of rescue”. The “Effect on ribonuclear foci (in words)” value in series [4] is given as “significant reduction of ribonuclear foci”. Further, in series [4] (80 μM, vs transfected controls, n = 121, p < 0.05), the “Reduction of nuclear foci per cell” value is reported as 89%. In addition, the “Toxicity in mice (in words)” value in series [5] is listed as “No toxicity was observed over the concentration range tested”.

The compound `N=C(N)c1ccc(OCCCCCCCOc2ccc(C(=N)N)cc2)cc1` [Heptamidine, heptamidine] yielded an IC50 at 18 h in series [6] of 15 ± 0.46 µM.

`N=C(N)c1ccc(OCCCCCOc2ccc(C(=N)N)cc2)cc1` [Pentamidine, pentamidine, reference compound] registered an IC50 at 18 h in the series “in vitro” of 64 ± 12 µM. Further, the “Effect on ribonuclear foci (in words)” value in series [4] is given as “significant reduction of ribonuclear foci”.
